For one data set, the system named is MCF7. In words: Antiproliferative activity against human MCF7 cells assessed as reduction in cell viability at 100 measured after 72 hrs by resazurin dye-based fluorimetric analysis. Format: functional. In outline:
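MCF-7 cells were seeded at 2 × 10^4 cells/well on collagen-coated plates and treated one day later. Agents were given alone or combined (25 or 100 µM with 100 µM partner drug) in growth medium for 3 days. Viability was read daily by resazurin fluorescence (ex 560/em 590 nm) and expressed relative to untreated controls.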

Data set [1] concerns the target Large neutral amino acids transporter small subunit 1 (Homo sapiens, UniProt Q01650). In words: Binding affinity to LAT1 in human MCF7 cells at 100 uM after 30 mins by HPLC analysis. Format: cell-based. In outline: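 MCF-7 cells given 25-400 µM compound in pre-warmed HBSS (pH 7.4) at 37 °C for 30 min, washed three times with ice-cold HBSS, lysed in 0.1 M NaOH. Lysate quantified by HPLC-UV against a standard curve spiked into cell lysate. Amount normalised to protein (Bio-Rad assay, nmol/mg protein). n=3.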

A short description of data set [2]: Metabolic stability in human plasma at 37 degreeC in presence of NADPH regenerating system measured after 2 hrs by HPLC analysis. Type of data set: ADME, cell-free.
The nature of data set [3]: Fraction unbound in mouse plasma at 23 umol/kg, ip administered as bolus by LC-MS analysis. Type of data set: ADME, organism-based. The procedure, abridged: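 Unbound fraction was measured by equilibrium dialysis at 100 µM in mouse plasma and in brain, liver, kidney, heart and prostate homogenates.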

Activity calls are given as the source filed them. The rule behind the calls is not given here.

Large neutral amino acids transporter small subunit 1, sequence (Q01650 whole entry): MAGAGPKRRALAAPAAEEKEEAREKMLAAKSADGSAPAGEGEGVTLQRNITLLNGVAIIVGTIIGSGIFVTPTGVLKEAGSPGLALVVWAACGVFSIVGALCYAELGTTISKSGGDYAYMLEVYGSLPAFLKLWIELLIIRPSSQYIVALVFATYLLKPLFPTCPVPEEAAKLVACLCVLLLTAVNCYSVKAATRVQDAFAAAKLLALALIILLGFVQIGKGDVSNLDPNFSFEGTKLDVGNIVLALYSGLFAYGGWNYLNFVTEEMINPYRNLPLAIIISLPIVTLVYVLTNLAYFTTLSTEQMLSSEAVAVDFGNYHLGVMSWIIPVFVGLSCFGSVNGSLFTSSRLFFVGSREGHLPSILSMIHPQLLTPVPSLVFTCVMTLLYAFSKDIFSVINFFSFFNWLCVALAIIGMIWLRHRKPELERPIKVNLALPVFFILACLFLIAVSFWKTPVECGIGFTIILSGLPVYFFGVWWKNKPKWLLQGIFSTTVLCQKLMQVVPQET

Consider `CNC(=O)COc1ccc(-c2c(C#N)c(NC(=O)c3cccc(C[C@H](N)C(=O)O)c3)n3c(nc4ccccc43)c2C#N)cc1`, for which the Activity with MCF7 is listed as 47.7%. Also, in data set [1], the result was Active. For the same molecule, in data set [2], the Stability entry is reported as “Stable”. Besides, the free fraction (fraction unbound) (as a rule, the share of the substance not bound to proteins or other matrix) in data set [3] is 0.0098.

Source of the values: ChEMBL document CHEMBL4425108, “A Selective and Slowly Reversible Inhibitor of l-Type Amino Acid Transporter 1 (LAT1) Potentiates Antiproliferative Drug Efficacy in Cancer Cells” (J Med Chem, 2016).
